Series [1] in a line: (§1) Effective free therapeutic plasma concentration (EFTPC): the concentration of unbound compund in the blood plasma at therapeutic dose (mean of range). The class given is ADME, organism-based. Particulars: human, in vivo.
Series [2] deals with Voltage-gated L-type calcium channel (Homo sapiens, UniProt Q13936+Q13698+Q01668+O60840). Nature of the series: Inhibition of voltage-gated L-type Ca channel (species unknown). The class given is functional.
Series [3] concerns the target Sodium channel alpha subunit. Description: Inhibition of Na channel (species unknown). In kind it is functional.
In series [4] the target is T1, Voltage-gated inwardly rectifying potassium channel KCNH2 (Homo sapiens, UniProt Q12809). Description: (§2) Inhibition of hERG K channel. The class given is functional. In short, it runs like this:
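IKr block assessed from concentration–response curves in HEK-293 cells stably transfected with hERG cDNA, giving IC50 values.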

The nature of series [5]: as §1. The note with it: human, in vivo.
The target in series [6] is Sodium channel protein type 5 subunit alpha (Homo sapiens, UniProt Q14524). Description: Inhibition of sodium current measured using whole-cell patch clamp experiments in HEK-293 cells stably transfected with hNaV1.5 cDNA. In kind it is functional, cell-based, HEK293.
The target of series [7] is Voltage-dependent L-type calcium channel subunit alpha-1C (Cavia porcellus, UniProt O35505). Description: Inhibition of calcium current (ICaL) measured using whole-cell patch clamp experiments in isolated guinea pig ventricular myocytes. The class given is functional, tissue-based, Heart, Ventricular myocyte.
The target of series [8] is T1, Voltage-gated inwardly rectifying potassium channel KCNH2. Nature of the series: Inhibition of potassium current (Ikr) measured using whole-cell patch clamp experiments in HEK-293 cells stable transfected with hERG cDNA. The class given is functional, cell-based, HEK293. In short, it runs like this:
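IKr concentration–response curves were recorded in HEK-293 cells stably expressing hERG cDNA.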

Series [9] has the same target. The description is as §2.

The structures appear in SMILES notation.

Sodium channel protein type 5 subunit alpha, sequence (Q14524 whole entry): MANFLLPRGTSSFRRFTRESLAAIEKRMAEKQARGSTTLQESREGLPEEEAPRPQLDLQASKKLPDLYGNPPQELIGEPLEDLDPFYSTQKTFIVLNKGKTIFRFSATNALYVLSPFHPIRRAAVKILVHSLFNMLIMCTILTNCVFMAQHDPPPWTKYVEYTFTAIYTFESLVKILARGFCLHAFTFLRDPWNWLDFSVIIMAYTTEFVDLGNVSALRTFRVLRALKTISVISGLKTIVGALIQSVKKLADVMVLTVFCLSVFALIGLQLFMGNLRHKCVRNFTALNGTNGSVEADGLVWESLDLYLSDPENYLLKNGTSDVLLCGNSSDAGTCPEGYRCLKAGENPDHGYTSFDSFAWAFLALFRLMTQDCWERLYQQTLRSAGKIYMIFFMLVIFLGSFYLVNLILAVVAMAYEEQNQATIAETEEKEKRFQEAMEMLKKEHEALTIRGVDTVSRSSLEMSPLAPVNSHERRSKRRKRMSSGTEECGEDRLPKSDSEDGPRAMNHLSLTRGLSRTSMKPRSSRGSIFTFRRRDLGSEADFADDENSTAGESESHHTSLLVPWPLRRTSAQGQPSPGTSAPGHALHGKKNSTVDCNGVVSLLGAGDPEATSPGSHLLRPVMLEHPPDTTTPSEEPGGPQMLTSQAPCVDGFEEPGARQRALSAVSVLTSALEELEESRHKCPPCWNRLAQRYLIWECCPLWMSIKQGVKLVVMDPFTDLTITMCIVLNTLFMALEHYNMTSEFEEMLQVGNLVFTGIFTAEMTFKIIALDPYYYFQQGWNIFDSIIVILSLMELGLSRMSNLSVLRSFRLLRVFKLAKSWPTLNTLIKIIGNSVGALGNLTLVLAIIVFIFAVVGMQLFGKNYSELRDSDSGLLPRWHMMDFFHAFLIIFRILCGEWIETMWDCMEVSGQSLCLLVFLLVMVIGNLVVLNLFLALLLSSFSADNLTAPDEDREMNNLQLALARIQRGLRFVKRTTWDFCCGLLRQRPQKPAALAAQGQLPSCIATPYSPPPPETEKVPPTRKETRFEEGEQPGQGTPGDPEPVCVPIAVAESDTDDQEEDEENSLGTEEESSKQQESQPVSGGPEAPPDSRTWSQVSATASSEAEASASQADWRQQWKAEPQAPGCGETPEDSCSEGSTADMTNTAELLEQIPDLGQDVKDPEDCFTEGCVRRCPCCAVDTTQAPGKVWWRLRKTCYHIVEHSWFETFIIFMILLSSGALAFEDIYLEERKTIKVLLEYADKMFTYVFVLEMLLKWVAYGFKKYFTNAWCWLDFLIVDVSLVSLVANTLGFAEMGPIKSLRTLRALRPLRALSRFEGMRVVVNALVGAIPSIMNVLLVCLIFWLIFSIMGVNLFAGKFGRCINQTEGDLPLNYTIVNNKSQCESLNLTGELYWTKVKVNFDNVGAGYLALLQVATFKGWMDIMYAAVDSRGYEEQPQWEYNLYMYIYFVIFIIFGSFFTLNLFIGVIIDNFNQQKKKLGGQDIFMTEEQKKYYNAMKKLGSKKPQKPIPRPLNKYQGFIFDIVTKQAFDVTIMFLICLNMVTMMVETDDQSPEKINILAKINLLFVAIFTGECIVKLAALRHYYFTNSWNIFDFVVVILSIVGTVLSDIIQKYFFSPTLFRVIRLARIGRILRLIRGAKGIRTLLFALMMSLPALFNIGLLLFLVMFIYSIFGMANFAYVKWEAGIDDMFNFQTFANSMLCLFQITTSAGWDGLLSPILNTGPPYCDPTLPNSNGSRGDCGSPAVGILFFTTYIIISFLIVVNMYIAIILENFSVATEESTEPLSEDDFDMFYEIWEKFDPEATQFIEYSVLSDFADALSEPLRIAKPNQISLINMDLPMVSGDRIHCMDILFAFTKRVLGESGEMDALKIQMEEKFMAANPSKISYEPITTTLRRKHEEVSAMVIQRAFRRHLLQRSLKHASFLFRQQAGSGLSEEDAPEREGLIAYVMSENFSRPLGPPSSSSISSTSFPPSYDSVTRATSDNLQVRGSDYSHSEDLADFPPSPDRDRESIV
Voltage-dependent L-type calcium channel subunit alpha-1C, sequence (O35505 whole entry): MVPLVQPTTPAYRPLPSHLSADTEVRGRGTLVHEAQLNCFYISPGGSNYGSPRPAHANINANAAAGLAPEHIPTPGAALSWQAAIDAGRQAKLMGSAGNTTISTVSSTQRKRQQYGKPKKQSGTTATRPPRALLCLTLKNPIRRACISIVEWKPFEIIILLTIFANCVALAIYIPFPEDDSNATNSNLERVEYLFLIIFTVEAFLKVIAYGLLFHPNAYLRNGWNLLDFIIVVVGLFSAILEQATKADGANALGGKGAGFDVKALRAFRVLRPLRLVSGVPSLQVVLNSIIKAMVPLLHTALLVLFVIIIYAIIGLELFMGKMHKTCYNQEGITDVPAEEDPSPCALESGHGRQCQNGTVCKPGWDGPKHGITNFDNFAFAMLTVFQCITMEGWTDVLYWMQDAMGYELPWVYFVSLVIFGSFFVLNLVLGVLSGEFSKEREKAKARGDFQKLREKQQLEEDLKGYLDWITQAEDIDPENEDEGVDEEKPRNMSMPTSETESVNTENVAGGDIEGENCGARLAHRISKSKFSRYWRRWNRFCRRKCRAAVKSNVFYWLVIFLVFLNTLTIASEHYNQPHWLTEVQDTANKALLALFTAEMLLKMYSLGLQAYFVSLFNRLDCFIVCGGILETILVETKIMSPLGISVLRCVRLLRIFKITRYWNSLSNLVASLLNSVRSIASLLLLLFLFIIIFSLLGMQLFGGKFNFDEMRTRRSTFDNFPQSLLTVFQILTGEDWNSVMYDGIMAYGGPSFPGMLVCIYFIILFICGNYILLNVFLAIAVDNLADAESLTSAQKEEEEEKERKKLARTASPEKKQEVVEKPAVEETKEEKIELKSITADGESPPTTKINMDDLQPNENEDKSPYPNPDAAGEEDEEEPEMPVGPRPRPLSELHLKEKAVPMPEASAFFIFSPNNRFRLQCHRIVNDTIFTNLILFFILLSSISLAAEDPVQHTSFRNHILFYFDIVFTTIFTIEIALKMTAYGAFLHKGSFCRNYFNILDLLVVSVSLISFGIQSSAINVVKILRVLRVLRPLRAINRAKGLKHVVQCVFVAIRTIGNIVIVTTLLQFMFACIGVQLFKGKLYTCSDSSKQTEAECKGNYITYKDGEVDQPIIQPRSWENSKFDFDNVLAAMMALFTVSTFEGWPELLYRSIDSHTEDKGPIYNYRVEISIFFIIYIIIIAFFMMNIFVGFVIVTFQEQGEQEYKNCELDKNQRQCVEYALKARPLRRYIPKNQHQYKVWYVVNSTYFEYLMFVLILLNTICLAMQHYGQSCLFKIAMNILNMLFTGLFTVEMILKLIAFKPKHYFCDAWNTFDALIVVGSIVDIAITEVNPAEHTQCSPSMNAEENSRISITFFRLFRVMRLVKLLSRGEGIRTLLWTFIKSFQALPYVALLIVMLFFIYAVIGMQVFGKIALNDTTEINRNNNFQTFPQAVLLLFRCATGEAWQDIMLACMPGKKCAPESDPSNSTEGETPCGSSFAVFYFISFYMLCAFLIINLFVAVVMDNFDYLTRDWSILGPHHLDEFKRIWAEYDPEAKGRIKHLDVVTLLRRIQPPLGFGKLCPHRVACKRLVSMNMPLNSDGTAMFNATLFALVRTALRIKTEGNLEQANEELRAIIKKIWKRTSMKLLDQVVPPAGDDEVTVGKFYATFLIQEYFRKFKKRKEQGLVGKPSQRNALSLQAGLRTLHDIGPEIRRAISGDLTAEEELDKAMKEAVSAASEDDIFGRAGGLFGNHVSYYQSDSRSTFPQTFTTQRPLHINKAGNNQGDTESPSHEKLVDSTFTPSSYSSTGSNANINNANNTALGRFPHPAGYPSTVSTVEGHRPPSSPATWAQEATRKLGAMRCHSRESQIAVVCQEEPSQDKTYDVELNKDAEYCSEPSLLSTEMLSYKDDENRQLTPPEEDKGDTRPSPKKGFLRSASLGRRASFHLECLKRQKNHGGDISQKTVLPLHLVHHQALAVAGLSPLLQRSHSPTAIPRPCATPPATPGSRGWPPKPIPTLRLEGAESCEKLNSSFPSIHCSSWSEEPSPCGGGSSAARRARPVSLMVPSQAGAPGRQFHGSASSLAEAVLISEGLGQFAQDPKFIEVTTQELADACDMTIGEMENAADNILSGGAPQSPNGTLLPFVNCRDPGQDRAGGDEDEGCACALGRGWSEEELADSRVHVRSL

`CNCCCN1c2ccccc2CCc2ccccc21` [DESIPRAMINE]: the EFTPC in [1] was 67.5 nM.
As for `CN(C)CCC=C1c2ccccc2CCc2ccccc21` [AMITRIPTYLINE], the IC50 in series [2] was determined as 11.6 µM; in series [3], 20 µM.
For `C1CCC2(C1)C1CN(CC3CC3)CC2CN(CC2CC2)C1`, the IC50 was 2.5 µM in series [4] and 20 µM in [3]. Further, in [1], the EFTPC was 80 nM.
In turn, `CN(CCOc1ccc(NS(C)(=O)=O)cc1)CCc1ccc(NS(C)(=O)=O)cc1` [DOFETILIDE] displayed an EFTPC in series [1] of 1.2 nM. Moreover, in [3], the IC50 is 300 µM.
Consider `CC[C@H]1[C@@H]2C[C@H]3[C@@H]4N(C)c5ccccc5[C@]45C[C@@H]([C@@H]2[C@H]5O)N3[C@@H]1O` [AJMALINE], for which the values for the IC50 in [4] and in [3] were 1.04 µM and […], respectively. In addition, in series [1], the EFTPC is reported as 900 nM.
`COC(=O)C1=C(C)NC(C)=C(C(=O)OC)C1c1ccccc1[N+](=O)[O-]` [NIFEDIPINE] had an EFTPC in series [5] of 5.4 nM.
Regarding `CSc1ccc2c(c1)N(CCC1CCCCN1C)c1ccccc1S2` (centres undefined) [THIORIDAZINE], the EFTPC in series [1] is recorded as 593.5 nM.
In turn, `O=C1NC(=O)C(c2ccccc2)(c2ccccc2)N1` [PHENYTOIN] showed an EFTPC in [1] of 4250 nM. The IC50 in [6] is 49 µM.
On to `COCC(=O)O[C@]1(CCN(C)CCCc2nc3ccccc3[nH]2)CCc2cc(F)ccc2[C@@H]1C(C)C` [MIBEFRADIL], for which, in series [1], the EFTPC amounted to 9 nM.
On to `CCOC(=O)C1=C(C)NC(C)=C(C(=O)OC)C1c1cccc([N+](=O)[O-])c1` (centres undefined) [NITRENDIPINE], for which the EFTPC in series [1] came to 1.56 nM. Besides, the concentration for half-maximal inhibition (IC50) in series [3] worked out at 36 µM.
`CC(C)NCC(O)COc1cccc2ccccc12` (centres undefined) [PROPRANOLOL] came in with an EFTPC in series [1] of 19 nM.
Consider `O=c1[nH]c2ccccc2n1C1CCN(CCCC(c2ccc(F)cc2)c2ccc(F)cc2)CC1` [PIMOZIDE], for which the EFTPC in [1] amounted to 0.55 nM. Besides, the concentration for half-maximal inhibition (IC50) in [3] was found to be 0.054 µM.
In [1], `c1ccc(C2(c3ccccc3)CC2C2=NCCN2)cc1` (centres undefined) [CIFENLINE] displayed an EFTPC of 739 nM. The IC50 in series [2] was 30 µM; in series [3], 7.8 µM.
The compound `CC(Cc1ccccc1)NCCC(c1ccccc1)c1ccccc1` (centres undefined) [PRENYLAMINE] returned an EFTPC in series [1] of 13 nM. In addition, the values for the IC50 in series [7], in [8] and in [6] were 1.24 µM, 0.065 µM and 2.52 µM, respectively.
As for `Cc1nc2n(c(=O)c1CCN1CCC(c3noc4cc(F)ccc34)CC1)CCCC2` [RISPERIDONE], the EFTPC in series [1] came out at 1.21 nM.
For the compound `COc1cc(N)c(Cl)cc1C(=O)NC1CCN(CCCOc2ccc(F)cc2)CC1OC` (centres undefined) [CISAPRIDE], the EFTPC in series [1] came to 3.75 nM. The compound further displayed an IC50 in [6] of 14.7 µM.
On to `COc1ccc([C@@H]2Sc3ccccc3N(CCN(C)C)C(=O)[C@@H]2OC(C)=O)cc1` [DILTIAZEM], for which the EFTPC in [1] is 87.5 nM. This compound also showed an IC50 in series [3] of 9 µM.
As for `O=C1NCCN1CCN1CCC(c2cn(-c3ccc(F)cc3)c3ccc(Cl)cc23)CC1` [SERTINDOLE], the EFTPC in series [1] came out at 0.8 nM. Besides, the IC50 in [2] worked out at 8.9 µM; in series [3], 2.3 µM.
Consider `COCCCC/C(=N\OCCN)c1ccc(C(F)(F)F)cc1` [FLUVOXAMINE], for which, in series [1], the EFTPC came out at 196 nM. Further, the IC50 in series [7] is 4.9 µM.
With `Cc1cccc(C)c1OCC(C)N` (centres undefined) [MEXILETINE], the IC50 in [9] is above 10 µM.
For the compound `CN(C)CCCN1c2ccccc2CCc2ccccc21` [IMIPRAMINE], in [1], the EFTPC turned out to be 70.5 nM. The figures for the IC50 in series [2] and in [3] were 8.3 µM and 3.6 µM, respectively.
`CC(C)COCC(CN(Cc1ccccc1)c1ccccc1)N1CCCC1` (centres undefined) [BEPRIDIL]: the EFTPC in series [1] was 21.5 nM. The figures for the IC50 in series [7] and in series [6] were 0.211 µM and 3.7 µM, respectively.
Turning to `CN(C)CCCN1c2ccccc2Sc2ccc(Cl)cc21` [CHLORPROMAZINE], the EFTPC in series [1] is on record as 20.5 nM. The same compound returned an IC50 in series [3] of 4.3 µM.
In series [1], `CC(C)(C)c1ccc(C(O)CCCN2CCC(C(O)(c3ccccc3)c3ccccc3)CC2)cc1` (centres undefined) [TERFENADINE] registered an EFTPC of 4.55 nM.
On the same count and under the same terms, the result for `O=C(CCCN1CCC(O)(c2ccc(Cl)cc2)CC1)c1ccc(F)cc1` [HALOPERIDOL] reads 2.4 nM.
